# Experimental data from different studies.
# Protocols differ between the studies behind these lines.
# Effect on: metabolic stability
# Host: mouse
# Matrix: liver microsomes
Structure (SMILES),concentration,pH,half-life [min]
O=c1c2ccc(Oc3ccc(OC(F)(F)F)cc3)cc2[nH]c2ccc(Cl)c(F)c12,1 µM,pH 7.4,> 60
O=c1c2cc(Cl)ccc2[nH]c(=S)n1Cc1ccc(-c2nnn[nH]2)nc1,1 µM,pH 7.4,> 186
Cc1[nH]c(C)c(S(=O)(=O)Nc2ccc(C(F)(F)F)c(Cl)c2)c1C(=O)N(C)C,,,3.9
O=c1c2c(F)cc(Cl)cc2[nH]c2cccc(Oc3ccc(OC(F)(F)F)cc3)c12,1 µM,pH 7.4,> 60
Cc1cc(-c2ccnc3[nH]cc(F)c23)cc(F)c1[C@@]1(O)[C@H](C)CN(C(=O)CN)C[C@@H]1C,,,84.1
Cc1ccc2[nH]c(=S)n(Cc3cccnc3)c(=O)c2c1,1 µM,pH 7.4,4.9
Cc1cc(-c2ccnc3[nH]cc(F)c23)cc(F)c1[C@@]1(O)[C@H](C)CNC[C@@H]1C,,,18.9
CC(C)c1cc(C(=O)NCCN)c2cnn(C(C)C)c2n1,,,> 145
NS(=O)(=O)c1nnc(NC(=O)CCC2CCC(F)(F)CC2)s1,,,> 120
O=c1c2c([nH]c3cc(Oc4ccc(OC(F)(F)F)cc4)c(F)cc13)CCCC2,1 µM,pH 7.4,13.2
Cc1c(C)n(Cc2cccc(OC(C)(C)C(=O)O)c2)c2ccc(C(=O)N[C@@H](C)c3ccc(C(C)(C)C)cc3)cc12,,,> 60
CC(=O)N1C[C@@H](C)[C@](O)(c2c(C)cc(-c3ccnc4[nH]cc(F)c34)cc2F)[C@@H](C)C1,,,3.5
Cc1[nH]c(C)c(S(=O)(=O)Nc2ccc(C(F)(F)F)c(Cl)c2Cl)c1C(=O)N1CCC(F)(F)C1,,,44
O=C(O)Cc1ccccc1Nc1c(Cl)cccc1Cl,,,44.4
COCC(=O)OCc1cc2[nH]c(=S)n(Cc3cccnc3)c(=O)c2cc1Cl,1 µM,pH 7.4,< 5
CCCCCCCCCCCCCCCC(=O)NCCOC(=O)C[C@@H](CN)CC(C)C,1 µM,pH 7.4,95
Cc1cc(-c2ccnc3[nH]cc(F)c23)cc(F)c1[C@@]1(O)[C@H](C)CN(C2COC2)C[C@@H]1C,,,1.7
COc1ccc(Cn2cc(CO[C@@H]3O[C@H]4[C@H](OC[C@H]4O)[C@H]3O)nn2)cc1,,,120
CN(C)CC(=O)OCc1cc2[nH]c(=S)n(Cc3cccnc3)c(=O)c2cc1Cl,1 µM,pH 7.4,< 5
CN1CCC(Oc2ccc3c(=O)c4c(F)cc(Cl)cc4[nH]c3c2)CC1,1 µM,pH 7.4,> 60
Nc1nnc(-c2ccccc2O)cc1N1CCN(Cc2ccc(N3CCN(CCOc4cccc5c4C(=O)N(C4CCC(=O)NC4=O)C5=O)CC3)c(F)c2)CC1 (stereo not drawn),1 mM,,46
COc1ccc(Oc2ccc3c(=O)c4c(F)cc(Cl)cc4[nH]c3c2)cc1,1 µM,pH 7.4,> 60
C=CCn1c(=O)c2cnc(Nc3ccc(N4CCN(C)CC4)cc3)nc2n1-c1ccc2c(n1)[C@@](O)(CC)CC2,,,77
OCc1ccc(-c2nn(Cc3ccccc3)c3ccccc23)o1,,,3
CCCCCCOc1ccc2c(=O)c3c([nH]c2c1)CCCC3,1 µM,pH 7.4,11.8
NS(=O)(=O)c1nnc(NC(=O)CCC2CC3CCC2C3)s1 (stereo not drawn),,,46
O=c1c2ccc(Oc3cccc(OC(F)(F)F)c3)cc2[nH]c2cc(Cl)cc(F)c12,1 µM,pH 7.4,57
Cc1cc(-c2ccnc3[nH]cc(F)c23)cc(F)c1[C@@]1(O)[C@H](C)CN(C2CCS(=O)(=O)CC2)C[C@@H]1C,,,45.9
CC(C)(C)OC(=O)N1CCC(Oc2ccc3c(=O)c4c(Cl)cc(F)cc4[nH]c3c2)CC1,1 µM,pH 7.4,> 60
CCN(CC)CCNC(=O)c1c(C)[nH]c(/C=C2\C(=O)Nc3ccc(F)cc32)c1C,1 µM,,12.6
